≈ marks a conversion by molar mass, not a printed value. Calls of active or inactive are those of the source.

Among the data in ChEMBL document CHEMBL1926666, “Synthesis of novel 3-cyclohexylpropanoic acid-derived nitrogen heterocyclic compounds and their evaluation for tuberculostatic activity” (Bioorg Med Chem, 2012) are MIC, Activity and inhibition values, retold here.

Data set [1] deals with Mycobacterium tuberculosis. The data set can be described thus: Antituberculosis activity against Mycobacterium tuberculosis H37Rv by twofold serial dilution method. The format is functional. The method in brief:
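Classical two-fold test-tube serial dilution in Youmans' modified Proskauer–Beck liquid medium with 10% bovine serum. Inocula from 14-day cultures. Compounds in ethylene glycol, 10 mg/mL stock, geometric dilutions in medium; 3.1, 6.2, 12.5, 25, 50 and 100 µg/mL evaluated. Incubation at 37 °C. MIC = lowest concentration inhibiting growth relative to a compound-free tube. INH, PZA and RMP served as reference drugs.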

The subject of the next data set is Skin fibroblast. The data set can be described thus: Stimulation of type 1 collagen output in human skin fibroblasts after at 10 to 100 ug/ml after 72 hrs by ELISA. The format is functional. A digest of the protocol:
(§1)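 Neonatal human dermal fibroblasts in high-glucose DMEM with 5% calf serum, 3 × 10³ cells/well, 72 h compound exposure. Conditioned media assayed for type I collagen by sandwich ELISA (affinity-purified antibodies, streptavidin/avidin-HRP, ABTS, 405 nm), quantified against a purified human collagen I standard curve. Expressed as % of untreated control. MAP and bFGF (15 ng/mL) served as positive controls.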
For orientation: In an ELISA, binding on a coated surface is turned into a signal by an enzyme label.

A further data set deals with Brevibacterium linens. Briefly: Antibacterial activity against Brevibacterium linens ATCC 9174 after 24 hrs by M7-A7 CLSI method. The settings on record: ATCC 9174, 24 h. The format is functional. A digest of the protocol:
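Compounds dissolved in 100% DMSO at 5 mg/mL, then 1 mg/mL in 10% DMSO; serial dilutions in broth from 100 µg/mL final. B. linens: nutrient broth 24 h at 30 °C, inoculum 1 McFarland, 24 h with compounds. P. acnes: thioglycolate broth 72 h at 33 °C, inoculum 0.5 McFarland, 72 h anaerobic with compounds. MIC = lowest concentration with no visible growth, confirmed by A655.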

Data set [2] is described as follows: Growth inhibition of human skin fibroblasts at 100 ug/ml after 72 hrs by MTT assay. Also noted: species or system Skin fibroblast. The settings on record: read-out: GI. The method in brief:
(§2)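 Neonatal human dermal fibroblasts in high-glucose DMEM with 5% cosmic calf serum, seeded 3 × 10³ cells/well and exposed to compounds for 72 h. MTT then added for 2.5 h; formazan solubilised in isopropanol and read at 550 nm; signal proportional to cell number.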
On the technique in general: Formazan colour is commonly taken as a measure of viable cells.

Data set [3] is described as follows: Growth inhibition of human skin fibroblasts at 10 ug/ml after 72 hrs by MTT assay. The settings on record: read-out: GI. Also noted: species or system Skin fibroblast. A digest of the protocol: as §2
A short description of data set [4]: Stimulation of type 1 collagen output in human skin fibroblasts after at 100 ug/ml after 72 hrs by ELISA relative to control. It counts as functional, Skin fibroblast. A digest of the protocol:
as §1

With `O=C(CCC1CCCCC1)NNC(=S)Nc1ccc(Cl)cc1`, the values for the MIC (in data set [1]; in the data set with Brevibacterium linens) were 50 µg/mL (≈ 147 µM) and > 100 µg/mL, respectively. Besides, in the data set on Skin fibroblast, the outcome was inactive.

Take `CO[C@H]1/C=C/O[C@@]2(C)Oc3c(C)c(O)c4c(O)c(c(/C=N/N5CCN(C)CC5)c(O)c4c3C2=O)NC(=O)/C(C)=C\C=C\[C@H](C)[C@H](O)[C@@H](C)[C@@H](O)[C@@H](C)[C@H](OC(C)=O)[C@@H]1C` [RIFAMPIN]: in data set [1], the MIC (in general, the smallest concentration in the dilution series that meets the test's criterion for growth inhibition) amounted to 1.2 µg/mL (≈ 1.46 µM).

With `S=c1[nH]nc(CCC2CCCCC2)o1`, the MIC in data set [1] is 25 µg/mL (≈ 118 µM); in the data set with Brevibacterium linens it was > 100 µg/mL. In the data set with Skin fibroblast, the result was inactive.

As for `CSC(=NNC(=O)CCC1CCCCC1)SC`, the MIC in data set [1] was 50 µg/mL (≈ 182 µM); in the data set on Brevibacterium linens it was > 100 µg/mL. Also, the result in the data set on Skin fibroblast was inactive.

For `C=CCn1c(CCC2CCCCC2)n[nH]c1=S`, the MIC is 50 µg/mL (≈ 199 µM) in data set [1] and > 100 µg/mL in the data set on Brevibacterium linens. Also, the outcome with Skin fibroblast was inactive.

With `C=CCNC(=S)NNC(=O)CCC1CCCCC1`, the MIC was 50 µg/mL (≈ 186 µM) in data set [1] and > 100 µg/mL in the data set with Brevibacterium linens. Also, the outcome with Skin fibroblast was inactive.

Take `CNC(=S)NNC(=O)CCC1CCCCC1`: the figures for the minimal inhibitory concentration (MIC) (in data set [1]; with Brevibacterium linens) were 50 µg/mL (≈ 205 µM) and > 100 µg/mL, respectively. Further, the outcome in the data set on Skin fibroblast was inactive.

Consider `O=C(CCC1CCCCC1)NN=C1SCCS1`, for which the MIC in data set [1] is 50 µg/mL (≈ 184 µM); against Brevibacterium linens it was > 100 µg/mL. The outcome in the data set on Skin fibroblast was inactive.

Consider `O=C(CCC1CCCCC1)NNC(=S)NC1CCCCC1`, for which the MIC in data set [1] was 50 µg/mL (≈ 161 µM); in the data set on Brevibacterium linens it was > 100 µg/mL. In the data set with Skin fibroblast, the outcome was inactive.

As for `c1cnc2[nH]c(CCC3CCCCC3)nc2c1`, in data set [2], the inhibition at 72 h, 100 ug/ml was 41%. Further, the minimum inhibitory concentration (MIC) in data set [1] was 25 µg/mL (≈ 109 µM); in the data set with Brevibacterium linens, > 100 µg/mL. The result in the data set with Skin fibroblast was inactive. Besides, in data set [3], the inhibition at 72 h, 10 ug/ml was 0%.

In the case of `NNC(=O)c1ccncc1` [ISONIAZID], in data set [1], the MIC was 0.5 µg/mL (≈ 3.65 µM).

As for `Brc1cnc2[nH]c(CCC3CCCCC3)nc2c1`, the inhibition at 72 h, 100 ug/ml in data set [2] was found to be 100%. In addition, the results for the minimum inhibitory concentration (MIC) (in data set [1]; in the data set with Brevibacterium linens) were 6.5 µg/mL (≈ 21.1 µM) and > 100 µg/mL, respectively. The outcome with Skin fibroblast was inactive. In data set [3], the inhibition at 72 h, 10 ug/ml came out at 17%.

In the case of `Cl.Cl.c1cc2nc(CCC3CCCCC3)[nH]c2cn1`, the inhibition at 72 h, 100 ug/ml in data set [2] turned out to be 0%. For the same compound, the values for the MIC (in data set [1]; against Brevibacterium linens) were 25 µg/mL and > 100 µg/mL, respectively. Moreover, the outcome in the data set on Skin fibroblast was inactive. Further, in data set [3], the inhibition at 72 h, 10 ug/ml came out at 0%.

Regarding `S=c1[nH]nc(CCC2CCCCC2)n1C1CCCCC1`, the MIC was 50 µg/mL (≈ 170 µM) in data set [1] and > 100 µg/mL against Brevibacterium linens. The outcome in the data set on Skin fibroblast was inactive.

As for `c1ccc2c(c1)ccc1nc(CCC3CCCCC3)[nH]c12`, the inhibition at 72 h, 100 ug/ml in data set [2] came out at 74%. The MIC is 1.5 µg/mL (≈ 5.39 µM) in data set [1] and > 100 µg/mL against Brevibacterium linens. In the data set on Skin fibroblast, the outcome was inactive. Besides, the inhibition at 72 h, 10 ug/ml in data set [3] is 16%.

Turning to `S=c1[nH]nc(CCC2CCCCC2)[nH]1`, the MIC in data set [1] was 50 µg/mL (≈ 237 µM); against Brevibacterium linens it was > 100 µg/mL. The outcome with Skin fibroblast was inactive.

As to `NC(=O)c1cnccn1` [PYRAZINAMIDE], the MIC in data set [1] worked out at 25 µg/mL (≈ 203 µM).

Take `CSC(=S)NNC(=O)CCC1CCCCC1`: the MIC in data set [1] is 50 µg/mL (≈ 192 µM); against Brevibacterium linens, > 100 µg/mL. Besides, the outcome in the data set with Skin fibroblast was inactive.

Take `CC1(C)CNc2nnc(CCC3CCCCC3)n2C1`: the MIC in data set [1] was 50 µg/mL (≈ 191 µM); in the data set on Brevibacterium linens it was > 100 µg/mL. The outcome with Skin fibroblast was inactive.

As for `Cn1c(CCC2CCCCC2)n[nH]c1=S`, the minimum inhibitory concentration (MIC) in data set [1] was 50 µg/mL (≈ 222 µM); against Brevibacterium linens it was > 100 µg/mL. The outcome in the data set with Skin fibroblast was inactive.

`O=[N+]([O-])c1cc(Cl)cc2[nH]c(CCC3CCCCC3)nc12`: the inhibition at 72 h, 100 ug/ml in data set [2] is 18%. In data set [4], this compound returned an Activity of 166%. Further, the values for the MIC (in data set [1]; with Brevibacterium linens) were 12.5 µg/mL (≈ 40.6 µM) and > 100 µg/mL, respectively. Also, the inhibition at 72 h, 10 ug/ml in data set [3] worked out at 0%.

Turning to `S=c1[nH]nc(CCC2CCCCC2)n1-c1ccc(Cl)cc1`, the MIC in data set [1] was 50 µg/mL (≈ 155 µM); against Brevibacterium linens, > 100 µg/mL. In addition, the outcome in the data set on Skin fibroblast was inactive.

Consider `c1ccc2nc3cc4[nH]c(CCC5CCCCC5)nc4cc3nc2c1`, for which the inhibition at 72 h, 100 ug/ml in data set [2] is 11%. The MIC in data set [1] was 3.1 µg/mL (≈ 9.38 µM); in the data set on Brevibacterium linens, > 100 µg/mL. For the same compound, in the data set on Skin fibroblast, the outcome was inactive. In data set [3], the inhibition at 72 h, 10 ug/ml turned out to be 0%.
